High-throughput results from PubChem.
Tb MetRS inh – blocks T. brucei methionyl-tRNA synthetase activity. purified T. brucei MetRS, ATP depletion, Kinase-Glo luminescence. inhibition, % at 11.9 µM. 360,000 compounds, 0.4% hits. AID 624268;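 active means inhibition above a per-plate cutoff of the control wells' mean inhibition plus 3 SD, cut at about 5.5% in these data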;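 further: 0% = DMSO wells median and 100% = median of wells with control inhibitor compound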
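Assay system: T. brucei methionyl-tRNA synthetase, purified | Medium: HEPES buffer with MgCl2, KCl, DTT, spermine, BSA, pyrophosphatase | Compound: 11.9 µM single point | Incubation: 15 min enzyme-compound preincubation, 2 h reaction, 10 min detection, 25 °C | Measured by: Kinase-Glo luciferase luminescence reporting remaining unconsumed ATP | Measure: % inhibition normalized to control-well medians | Replication: Singlicate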
MsrA act – activators of bovine methionine sulfoxide reductase A; 360,000 compounds, 0.3% hits; purified bovine MsrA, absorbance read-out; activation, % at 10.6 µM; AID 602163; in the data active means activation above about 7.5%;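 further: 0% = vehicle and 100% = reference activator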
HTR2A ag – activates the mouse 5-HT2A serotonin receptor; P35363; CHO-K1 mHTR2A beta-arrestin complementation, luminescence; percent of 30 µM serotonin response; activation, % at 7.6 µM; 360,000 compounds, 0.66% hits;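 active means activation above a run cutoff, the mean activation of all tested compounds plus 3 SD, cut at about 14% in these data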;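 further: 0% = plate median of compound wells and 100% = 30 µM serotonin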
AI-2 QS mod – modulates the Vibrio harveyi AI-2 quorum sensing system; Vibrio harveyi JMH597 AI-2 luminescence/OD600 ratio, 9 h; hits give low values; strain lacks LuxN and CqsS sensors; 0 = neutral-control median; activity change, % at 7.5 µM; 300,000 compounds, 0.4% hits; AID 2094; in the data active means activity change below about -75%, passing the limit was not always enough;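 further: luminescence divided by OD600 gain over 9 h not by final OD600 alone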
AHR activator – activators of human aryl hydrocarbon receptor. P35869. AHR-responsive luciferase reporter cells, luminescence. activation, % at 5 µM. 320,000 compounds, 2.5% hits; in the data active means activation above about 47%;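 further: 0% = vehicle wells and 100% = reference agonist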
MsrA inh – bovine MsrA inhibition. inhibition, % at 15.5 µM. AID 651718. 360,000 compounds, 0.75% hits. purified bovine MsrA, absorbance read-out; in the data active means inhibition above about 4.5%;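 further: 0% = vehicle wells with enzyme and 100% = reference inhibitor wells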
AHR act confirm – human AHR activation, confirmation. activation, % at 9 µM. shares compounds with AHR activator. human cells, AHR-responsive luciferase reporter, luminescence. AID 2845. 2,300 compounds, 87% hits; in the data active means activation above about 49%;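 further: HepG2 hepatoma cells carrying a DRE-driven firefly luciferase reporter; 0% = vehicle wells and 100% = reference agonist wells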
PXR counter – counter-screen for AHR activators: human PXR activators; shares compounds with AHR activator; cell-based PXR reporter, luciferase luminescence; activation, % at 11.6 µM; 2,300 compounds, 88% hits; AID 434939; in the data active means activation above about 11%;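 further: human hepatoma DPX-2 cells expressing full-length human PXR; 0% = DMSO and 100% = reference agonist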
Target sequence (O75469 whole entry, looked up): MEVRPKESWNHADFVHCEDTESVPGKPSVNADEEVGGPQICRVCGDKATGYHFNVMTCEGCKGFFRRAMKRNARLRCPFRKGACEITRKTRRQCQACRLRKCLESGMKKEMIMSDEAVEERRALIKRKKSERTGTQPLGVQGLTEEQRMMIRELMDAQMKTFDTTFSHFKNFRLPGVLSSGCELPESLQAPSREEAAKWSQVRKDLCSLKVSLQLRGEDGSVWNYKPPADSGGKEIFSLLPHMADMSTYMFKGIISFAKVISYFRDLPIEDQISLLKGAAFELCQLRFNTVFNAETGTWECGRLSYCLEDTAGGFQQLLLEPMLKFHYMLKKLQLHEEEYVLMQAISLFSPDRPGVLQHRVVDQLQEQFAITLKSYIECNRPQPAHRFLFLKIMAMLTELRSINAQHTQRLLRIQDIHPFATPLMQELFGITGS
* = called active by the depositor. In the library only some 4.4% were active in any assay of this set; here they are far more common.

For O=C1NCCC/C1=N\Nc1ccc(Br)cc1 the results were Tb MetRS inh -0.4, MsrA act -9.7, HTR2A ag 0.7, AI-2 QS mod 6.2, AHR activator 119.3*, MsrA inh 3.0, AHR act confirm 124.5* and PXR counter 20.6*.
Screening OCCNc1cnc2ccccc2n1 returned Tb MetRS inh -0.6, MsrA act -9.4, HTR2A ag 13.7, AI-2 QS mod 1.6, AHR activator 1.7 and MsrA inh 0.5.
O=[N+]([O-])c1ccc(NCCc2ccccc2)c(Br)c1 was read as AI-2 QS mod 18.7, AHR activator 114.3*, MsrA inh 0.3, AHR act confirm 104.3* and PXR counter 12.5*.
Clc1ccccc1N=C1NN=C(c2cccs2)CS1 was read as Tb MetRS inh -0.1, MsrA act -6.3, HTR2A ag 3.4, AI-2 QS mod 21.1, AHR activator 139.3*, MsrA inh 1.9, AHR act confirm 130.1* and PXR counter 35.9*.
For CC(=O)/C(N=Nc1ccc2c(c1)OCCO2)=C(\C)O the results were Tb MetRS inh -0.9, MsrA act -5.6, HTR2A ag -0.6, AI-2 QS mod 20.0, AHR activator -0.2 and MsrA inh 2.2.
COc1cc(OC)cc(-c2nc3ccccc3s2)c1 was read as Tb MetRS inh -0.6, MsrA act 0.2, HTR2A ag 2.2, AI-2 QS mod 18.2, AHR activator 89.9*, MsrA inh -0.6, AHR act confirm 107.2* and PXR counter 10.6*.
Screening CN1CCN(CC(=O)Nc2sc3c(c2C(=O)Nc2ccccc2)CCCC3)CC1 returned Tb MetRS inh -0.1, MsrA act 0.2, HTR2A ag 0.2, AI-2 QS mod 17.2, AHR activator 4.3 and MsrA inh 0.5.
`Cc1cnc(CNC(=O)c2ccc3nc([C@@H]4O[C@H](CO)[C@H](O)[C@H](O)[C@H]4O)[nH]c3c2)cn1` gave Tb MetRS inh -0.1, MsrA act -1.5, HTR2A ag 1.2 and MsrA inh -0.8.
Cc1ccccc1-c1cc(-c2ccccc2O)n[nH]1 was read as Tb MetRS inh -0.2, MsrA act 0.7, HTR2A ag -2.7, AI-2 QS mod 25.8, AHR activator 111.8*, MsrA inh 0.2, AHR act confirm 95.5* and PXR counter 9.8.
For CCCC[C@@H]1C=C(C(=O)O)[C@H](c2ccc(Cl)cc2)N1S(=O)(=O)c1ccc(C)cc1 the results were Tb MetRS inh -0.1, MsrA act -0.9, HTR2A ag -1.8, AHR activator -2.1 and MsrA inh 0.2.
For O=C(N/N=C/c1cc2c(cc1Cl)OCO2)c1cc(-c2ccccc2)n[nH]1 the results were Tb MetRS inh -0.6, MsrA act -1.6, HTR2A ag -9.4, AI-2 QS mod 19.8, AHR activator 34.1 and MsrA inh 0.0.
C[C@@H]1CCCCO[C@@H](CN(C)CC2CCCCC2)[C@@H](C)CN([C@H](C)CO)C(=O)c2cc(NC(=O)Nc3ccc4c(c3)OCO4)ccc2O1 was read as MsrA inh -0.1.
Screening CC(=O)n1c2ccccc2c2c1c1ccccc1n2C returned Tb MetRS inh -1.1, MsrA act -3.9, HTR2A ag 2.8, AI-2 QS mod 15.0, AHR activator 108.8*, MsrA inh -0.2, AHR act confirm 112.8* and PXR counter 21.8*.
CC(C)n1cnc2cc(NCc3nc4ccccc4n3C)ccc21 was read as Tb MetRS inh -0.6, MsrA act -1.7, HTR2A ag 3.8, AI-2 QS mod 38.0, AHR activator 90.9*, MsrA inh -0.4, AHR act confirm 86.5* and PXR counter 128.0*.
`CCOc1c(Cl)cc(CNc2ccc(S(N)(=O)=O)cc2)cc1OC` gave Tb MetRS inh -0.5, MsrA act -8.0, HTR2A ag 4.8, AI-2 QS mod 22.9, AHR activator -0.5 and MsrA inh -2.0.
`CN(C)c1ccc(NC(=O)/C=C/c2c(Cl)cccc2Cl)cc1` gave Tb MetRS inh -0.3, MsrA act -3.8, HTR2A ag -0.6, AI-2 QS mod 19.4, AHR activator 100.2*, MsrA inh 1.9, AHR act confirm 146.9* and PXR counter 87.2*.
O=C(CN1CCN(Cc2ccccc2)CC1)Nc1ccc(Br)cc1 was read as Tb MetRS inh -1.2, MsrA act -1.9, HTR2A ag -8.7, AI-2 QS mod 14.3, AHR activator 3.4 and MsrA inh 1.9.
For Cc1cc(C)nc(/N=C(\N)Nc2ccc(C)c([N+](=O)[O-])c2)n1 the results were Tb MetRS inh 0.6, MsrA act -1.0, HTR2A ag -6.0, AI-2 QS mod 18.1, AHR activator 122.1*, MsrA inh 2.5, AHR act confirm 83.9* and PXR counter 67.7*.
`CCc1nc2c(OCc3cccc(Cl)c3)cccn2c1N(C)C(=O)c1ccco1` gave Tb MetRS inh -0.1, MsrA act 1.6, HTR2A ag 6.7 and MsrA inh -0.2.
Screening Cc1ccc(/C=N/Nc2nc3ccccc3s2)o1 returned Tb MetRS inh -1.0, MsrA act -10.9, HTR2A ag -1.3, AI-2 QS mod 45.0, AHR activator 110.5*, MsrA inh 2.6, AHR act confirm 113.5* and PXR counter 13.6*.
CCc1noc2cc(-c3ccccc3)n(C)c(=O)c12 was read as MsrA inh -0.7.
`O=C1CCC([N+](=O)[O-])C(c2ccccc2C(F)(F)F)N1` (stereo not drawn) gave Tb MetRS inh -1.1, MsrA act 2.4, HTR2A ag 4.7, AI-2 QS mod 15.2, AHR activator 0.8 and MsrA inh -0.6.
For Cc1c(NC(=O)c2ccco2)cccc1-c1nc2cccnc2s1 the results were Tb MetRS inh 0.2, MsrA act -0.2, HTR2A ag -2.1, AI-2 QS mod -14.4, AHR activator 109.0*, MsrA inh -0.9, AHR act confirm 89.6* and PXR counter 14.3*.
Screening Cc1cc2nn(-c3ccc(F)cc3)nc2cc1N returned Tb MetRS inh -1.1, MsrA act -1.1, HTR2A ag 7.4, AI-2 QS mod 12.9, AHR activator 109.5*, MsrA inh 2.2, AHR act confirm 122.5* and PXR counter 25.3*.
